From ChEMBL document CHEMBL1926577, “Novel 1,3,4-heterodiazole analogues: synthesis and in-vitro antitumor activity” (2012)

Legend:
Format in all cases: functional
CCRF-CEM = test: Growth inhibition of human CCRF-CEM cells at 10 uM after 48 hrs by coulter counter method; details: read-out: GI
Summary of the method: (§1)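 NCI 60-cell-line panel, single dose. Compound dissolved first in DMSO, then diluted in phosphate-buffered saline so that every final dilution held under 1% DMSO. Duplicate wells received cells at 6 × 10⁴ cells/ml. Controls held PBS/DMSO at the same dilution. Plates were incubated 48 h at 37 °C under 5% CO₂. Cells were then diluted 10-fold in saline and counted on a Coulter counter, with counts corrected for the dilution. Results are given as percent growth inhibition.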

HL-60(TB) = test: Growth inhibition of human HL-60(TB) cells at 10 uM after 48 hrs by coulter counter method; details: HL-60, 48 h, read-out: GI
Summary of the method: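 Single-dose screen on the NCI 60-line panel (leukemia subpanel). Compound is dissolved in DMSO and diluted in PBS, with final DMSO below 1%. Duplicate wells hold 6 × 10⁴ cells/ml at 37 °C, 5% CO₂, for 48 h. Cells are counted by Coulter counter after 10-fold saline dilution. Read-out is percent growth versus PBS/DMSO controls, expressed as % growth inhibition.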

K562 = test: Growth inhibition of human K562 cells at 10 uM after 48 hrs by coulter counter method; details: K562, 48 h, read-out: GI; summary of the method: as §1
MOLT-4 = test: Growth inhibition of human MOLT4 cells at 10 uM after 48 hrs by coulter counter method; details: MOLT-4, 48 h, read-out: GI; summary of the method: as §1
SR = test: Growth inhibition of human SR cells at 10 uM after 48 hrs by coulter counter method; details: read-out: GI; summary of the method: as §1
A549 = test: Growth inhibition of human A549 cells at 10 uM after 48 hrs by coulter counter method; details: A549, 48 h, read-out: GI; summary of the method: as §1
EKVX = test: Growth inhibition of human EKVX cells at 10 uM after 48 hrs by coulter counter method; details: read-out: GI; summary of the method: as §1
NCI-H226 = test: Growth inhibition of human NCI-H226 cells at 10 uM after 48 hrs by coulter counter method; details: NCI-H226, 48 h, read-out: GI; summary of the method: as §1
NCI-H23 = test: Growth inhibition of human NCI-H23 cells at 10 uM after 48 hrs by coulter counter method; details: NCI-H23, 48 h, read-out: GI; summary of the method: as §1
NCI-H322M = test: Growth inhibition of human NCI-H322M cells at 10 uM after 48 hrs by coulter counter method; details: read-out: GI; summary of the method: as §1
NCI-H522 = test: Growth inhibition of human NCI-H522 cells at 10 uM after 48 hrs by coulter counter method; details: NCI-H522, 48 h, read-out: GI; summary of the method: as §1
HCT-116 = test: Growth inhibition of human HCT116 cells at 10 uM after 48 hrs by coulter counter method; details: HCT-116, 48 h, read-out: GI; summary of the method: as §1
HCT-15 = test: Growth inhibition of human HCT15 cells at 10 uM after 48 hrs by coulter counter method; details: HCT-15, 48 h, read-out: GI; summary of the method: as §1
HT-29 = test: Growth inhibition of human HT-29 cells at 10 uM after 48 hrs by coulter counter method; details: HT-29, 48 h, read-out: GI; summary of the method: as §1
KM12 = test: Growth inhibition of human KM12 cells at 10 uM after 48 hrs by coulter counter method; details: KM12, 48 h, read-out: GI; summary of the method: as §1
SF-268 = test: Growth inhibition of human SF268 cells at 10 uM after 48 hrs by coulter counter method; details: SF-268, 48 h, read-out: GI; summary of the method: as §1
SF-295 = test: Growth inhibition of human SF295 cells at 10 uM after 48 hrs by coulter counter method; details: SF-295, 48 h, read-out: GI; summary of the method: as §1
SNB-19 = test: Growth inhibition of human SNB19 cells at 10 uM after 48 hrs by coulter counter method; details: SNB-19, 48 h, read-out: GI; summary of the method: as §1
SNB-75 = test: Growth inhibition of human SNB75 cells at 10 uM after 48 hrs by coulter counter method; details: SNB-75, 48 h, read-out: GI; summary of the method: as §1
U-251 = test: Growth inhibition of human U251 cells at 10 uM after 48 hrs by coulter counter method; details: U-251, 48 h, read-out: GI; summary of the method: as §1
LOX IMVI = test: Growth inhibition of human LOXIMVI cells at 10 uM after 48 hrs by coulter counter method; details: read-out: GI; summary of the method: as §1
Malme-3M = test: Growth inhibition of human MALME-3M cells at 10 uM after 48 hrs by coulter counter method; details: read-out: GI; summary of the method: as §1
M14 = test: Growth inhibition of human M14 cells at 10 uM after 48 hrs by coulter counter method; details: M14, 48 h, read-out: GI; summary of the method: as §1
MDA-MB-435 = test: Growth inhibition of human MDA-MB-435 cells at 10 uM after 48 hrs by coulter counter method; details: MDA-MB-435, 48 h, read-out: GI; summary of the method: as §1
SK-MEL-2 = test: Growth inhibition of human SK-MEL-2 cells at 10 uM after 48 hrs by coulter counter method; details: SK-MEL-2, 48 h, read-out: GI; summary of the method: as §1
SK-MEL-28 = test: Growth inhibition of human SK-MEL-28 cells at 10 uM after 48 hrs by coulter counter method; details: SK-MEL-28, 48 h, read-out: GI; summary of the method: as §1
SK-MEL-5 = test: Growth inhibition of human SK-MEL-5 cells at 10 uM after 48 hrs by coulter counter method; details: SK-MEL-5, 48 h, read-out: GI; summary of the method: as §1
UACC-257 = test: Growth inhibition of human UACC257 cells at 10 uM after 48 hrs by coulter counter method; details: UACC-257, 48 h, read-out: GI; summary of the method: as §1
UACC-62 = test: Growth inhibition of human UACC62 cells at 10 uM after 48 hrs by coulter counter method; details: UACC-62, 48 h, read-out: GI; summary of the method: as §1
IGROV-1 = test: Growth inhibition of human IGROV1 cells at 10 uM after 48 hrs by coulter counter method; details: IGROV-1, 48 h, read-out: GI; summary of the method: as §1
OVCAR-8 = test: Growth inhibition of human OVCAR8 cells at 10 uM after 48 hrs by coulter counter method; details: OVCAR-8, 48 h, read-out: GI; summary of the method: as §1
NCI/ADR-RES = test: Growth inhibition of human NCI/ADR-RES cells at 10 uM after 48 hrs by coulter counter method; details: read-out: GI; summary of the method: as §1
786-0 = test: Growth inhibition of human 786-0 cells at 10 uM after 48 hrs by coulter counter method; details: 786-0, 48 h, read-out: GI; summary of the method: as §1
A498 = test: Growth inhibition of human A498 cells at 10 uM after 48 hrs by coulter counter method; details: A498, 48 h, read-out: GI; summary of the method: as §1
ACHN = test: Growth inhibition of human ACHN cells at 10 uM after 48 hrs by coulter counter method; details: read-out: GI; summary of the method: as §1
CAKI-1 = test: Growth inhibition of human Caki1 cells at 10 uM after 48 hrs by coulter counter method; details: CAKI-1, 48 h, read-out: GI; summary of the method: as §1
SN12C = test: Growth inhibition of human SN12C cells at 10 uM after 48 hrs by coulter counter method; details: read-out: GI; summary of the method: as §1
TK-10 = test: Growth inhibition of human TK10 cells at 10 uM after 48 hrs by coulter counter method; details: TK-10, 48 h, read-out: GI; summary of the method: as §1
UO-31 = test: Growth inhibition of human UO31 cells at 10 uM after 48 hrs by coulter counter method; details: UO-31, 48 h, read-out: GI; summary of the method: as §1
PC-3 = test: Growth inhibition of human PC3 cells at 10 uM after 48 hrs by coulter counter method; details: PC-3, 48 h, read-out: GI; summary of the method: as §1
MCF7 = test: Growth inhibition of human MCF7 cells at 10 uM after 48 hrs by coulter counter method; details: MCF7, 48 h, read-out: GI; summary of the method: as §1
BT-549 = test: Growth inhibition of human BT549 cells at 10 uM after 48 hrs by coulter counter method; details: BT-549, 48 h, read-out: GI; summary of the method: as §1
T47D = test: Growth inhibition of human T47D cells at 10 uM after 48 hrs by coulter counter method; details: read-out: GI; summary of the method: as §1
MDA-MB-468 = test: Growth inhibition of human MDA-MB-468 cells at 10 uM after 48 hrs by coulter counter method; details: MDA-MB-468, 48 h, read-out: GI; summary of the method: as §1

In the case of O=C1N=C2OC(c3ccc(Cl)cc3)=NN2C1=O, the inhibition of growth at 10 µM (CCRF-CEM) is reported as < 10%, the inhibition of growth at 10 µM (HL-60(TB)) is reported as 15% and the inhibition of growth at 10 µM (K562) is reported as 13.6%. The inhibition of growth at 10 µM (MOLT-4) was < 10%, the inhibition of growth at 10 µM (SR) was 12.1% and the inhibition of growth at 10 µM (A549) was < 10%. The inhibition of growth at 10 µM (EKVX) was < 10%, the inhibition of growth at 10 µM (NCI-H226) was < 10% and the inhibition of growth at 10 µM (NCI-H23) was < 10%. For the same compound, the inhibition of growth at 10 µM (NCI-H322M) was < 10%, the inhibition of growth at 10 µM (NCI-H522) was < 10% and the inhibition of growth at 10 µM (HCT-116) was < 10%. For the same compound, the inhibition of growth at 10 µM (HCT-15) was < 10%, the inhibition of growth at 10 µM (HT-29) was < 10% and the inhibition of growth at 10 µM (KM12) was < 10%. The inhibition of growth at 10 µM (SF-268) was < 10%, the inhibition of growth at 10 µM (SF-295) was < 10% and the inhibition of growth at 10 µM (SNB-19) was < 10%. For the same compound, the inhibition of growth at 10 µM (SNB-75) was < 10%, the inhibition of growth at 10 µM (U-251) was < 10% and the inhibition of growth at 10 µM (LOX IMVI) was < 10%. The inhibition of growth at 10 µM (Malme-3M) was < 10%, the inhibition of growth at 10 µM (M14) was < 10% and the inhibition of growth at 10 µM (MDA-MB-435) was < 10%. For the same compound, the inhibition of growth at 10 µM (SK-MEL-2) was < 10%, the inhibition of growth at 10 µM (SK-MEL-28) was < 10% and the inhibition of growth at 10 µM (SK-MEL-5) was < 10%. For the same compound, the inhibition of growth at 10 µM (UACC-257) was < 10%, the inhibition of growth at 10 µM (UACC-62) was < 10% and the inhibition of growth at 10 µM (IGROV-1) was < 10%. For the same compound, the inhibition of growth at 10 µM (OVCAR-8) was < 10%, the inhibition of growth at 10 µM (NCI/ADR-RES) was < 10% and the inhibition of growth at 10 µM (786-0) was < 10%. The inhibition of growth at 10 µM (A498) was < 10%, the inhibition of growth at 10 µM (ACHN) was < 10% and the inhibition of growth at 10 µM (CAKI-1) was < 10%. The inhibition of growth at 10 µM (SN12C) was < 10%, the inhibition of growth at 10 µM (TK-10) was < 10% and the inhibition of growth at 10 µM (UO-31) was 11.7%. The inhibition of growth at 10 µM (PC-3) was < 10%, the inhibition of growth at 10 µM (MCF7) was < 10% and the inhibition of growth at 10 µM (BT-549) was < 10%. For the same compound, the inhibition of growth at 10 µM (T47D) was < 10% and the inhibition of growth at 10 µM (MDA-MB-468) was < 10%.
